One block for each compound: values may come before it. Active and inactive are the calls of the source. The calls are words filed in the database; no cut-off is given here.
What was measured:
[1] = target: Metabotropic glutamate receptor 7 (Rattus norvegicus, UniProt P35400); experiment: Negative allosteric modulation of rat mGlu7 receptor expressed in HEK cells harboring Ga15 assessed as reduction in L-AP4-induced calcium flux preincubated for 142 secs followed by agonist addition and measured after 120 secs by Fluo-4-AM-dye based fluorescence assay; format: functional, cell-based
Sequence of Metabotropic glutamate receptor 7 (P35400 whole entry): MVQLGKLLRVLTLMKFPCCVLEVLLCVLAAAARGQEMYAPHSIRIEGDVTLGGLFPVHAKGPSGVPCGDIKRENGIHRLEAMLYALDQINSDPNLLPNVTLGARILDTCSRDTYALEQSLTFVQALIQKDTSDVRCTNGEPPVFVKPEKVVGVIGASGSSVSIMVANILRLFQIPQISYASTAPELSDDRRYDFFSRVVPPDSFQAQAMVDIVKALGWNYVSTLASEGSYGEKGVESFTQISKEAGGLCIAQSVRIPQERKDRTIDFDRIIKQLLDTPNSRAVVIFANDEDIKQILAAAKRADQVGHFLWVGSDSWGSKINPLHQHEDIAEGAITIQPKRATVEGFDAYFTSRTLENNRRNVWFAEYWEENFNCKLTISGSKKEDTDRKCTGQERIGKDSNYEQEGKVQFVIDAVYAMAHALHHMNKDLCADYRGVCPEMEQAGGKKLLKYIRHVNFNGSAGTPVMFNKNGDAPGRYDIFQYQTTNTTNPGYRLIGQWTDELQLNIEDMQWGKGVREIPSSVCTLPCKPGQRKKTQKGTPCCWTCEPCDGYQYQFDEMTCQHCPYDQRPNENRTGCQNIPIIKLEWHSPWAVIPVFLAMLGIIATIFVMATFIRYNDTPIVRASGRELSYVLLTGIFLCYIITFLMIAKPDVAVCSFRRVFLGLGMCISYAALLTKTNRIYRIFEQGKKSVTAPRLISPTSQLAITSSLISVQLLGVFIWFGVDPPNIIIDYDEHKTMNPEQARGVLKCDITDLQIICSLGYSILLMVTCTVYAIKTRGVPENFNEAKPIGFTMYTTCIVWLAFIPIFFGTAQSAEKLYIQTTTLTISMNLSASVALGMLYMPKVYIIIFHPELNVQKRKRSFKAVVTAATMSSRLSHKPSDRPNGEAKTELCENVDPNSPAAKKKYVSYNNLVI

[2] = Brain to plasma permeability coefficient, Kp of the compound in Sprague-Dawley rat at 0.2 to 0.25 mg/kg, iv via cassette dosing measured up to 24 hrs post dose by LC/MS/MS analysis; format: ADME, organism-based
Procedure, shortened: (§1)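 Rat IV cassette study of plasma:brain levels. Brain Kp taken as total brain:plasma; Kp,uu corrected with the rat brain homogenate unbound fraction.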

[3] = Fraction unbound in Sprague-Dawley rat plasma at 0.2 to 0.25 mg/kg, iv via cassette dosing measured up to 24 hrs post dose by LC/MS/MS analysis; format: ADME, organism-based
[4] = Fraction unbound in mouse plasma at 0.2 to 0.25 mg/kg, iv via cassette dosing measured up to 24 hrs post dose by LC/MS/MS analysis; format: ADME, organism-based
[5] = Total brain concentration in Sprague-Dawley rat at 0.2 to 0.25 mg/kg, iv via cassette dosing measured up to 24 hrs post dose by LC/MS/MS analysis; format: ADME, organism-based; conditions: read-out: Drug uptake; procedure, shortened: as §1
[6] = Unbound brain-to-plasma concentration ratio in Sprague-Dawley rat brain at 0.2 to 0.25 mg/kg, iv via cassette dosing measured up to 24 hrs post dose by LC/MS/MS analysis; format: ADME, organism-based; procedure, shortened: as §1
[7] = Unbound fraction in Sprague-Dawley rat brain at 0.2 to 0.25 mg/kg, iv via cassette dosing measured up to 24 hrs post dose by LC/MS/MS analysis; format: ADME, organism-based
[8] = Fraction unbound in Sprague-Dawley rat brain at 0.2 to 0.25 mg/kg, iv via cassette dosing measured up to 24 hrs post dose by LC/MS/MS analysis; format: ADME, organism-based
[9] = Half life in Sprague-Dawley rat at 0.2 mg/kg, iv or 10 mg/kg, po measured up to 24 hrs by LC-MS/MS analysis; format: ADME, organism-based; conditions: in vivo
Procedure, shortened: (§2)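 Rat discrete pharmacokinetics after iv and po (10 mg/kg) dosing, giving plasma clearance, Vss, half-life and oral bioavailability.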

[10] = Oral bioavailability in Sprague-Dawley rat at 10 mg/kg measured up to 24 hrs by LC-MS/MS analysis; format: ADME, organism-based; conditions: in vivo; procedure, shortened: as §2
[11] = Volume of distribution at steady state in Sprague-Dawley rat at 0.2 mg/kg, iv or 10 mg/kg, po measured up to 24 hrs by LC-MS/MS analysis; format: ADME, organism-based; conditions: in vivo; procedure, shortened: as §2
[12] = Brain to plasma permeability coefficient, Kp of the compound in Sprague-Dawley rat at 30 mg/kg, ip measured at 1 hr post dose by LC/MS/MS analysis; format: ADME, organism-based
Procedure, shortened: (§3)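 Rat tissue distribution after a single 30 mg/kg ip dose, with compound measured in plasma, brain and CSF. Kp taken as tissue:plasma total ratio. Unbound levels used plasma protein binding and brain homogenate binding fractions.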

[13] = Total plasma concentration in Sprague-Dawley rat at 30 mg/kg, ip measured at 1 hr post dose by LC/MS/MS analysis; format: ADME, organism-based; procedure, shortened: as §3
[14] = Total brain concentration in Sprague-Dawley rat at 30 mg/kg, ip measured at 1 hr post dose by LC/MS/MS analysis; format: ADME, organism-based; conditions: read-out: Drug uptake; procedure, shortened: as §3
[15] = Unbound brain to plasma concentration ratio in Sprague-Dawley rat at 30 mg/kg, ip measured at 1 hr post dose by LC/MS/MS analysis; format: ADME, organism-based; procedure, shortened: as §3
[16] = Fraction unbound in Sprague-Dawley rat plasma at 30 mg/kg, ip measured at 1 hr post dose by LC/MS/MS analysis; format: ADME, organism-based; conditions: in vivo
[17] = Fraction unbound in Sprague-Dawley rat brain at 30 mg/kg, ip measured at 1 hr post dose by LC/MS/MS analysis; format: ADME, organism-based; conditions: in vivo
[18] = CSF to plasma permeability coefficient, Kp of the compound in Sprague-Dawley rat at 30 mg/kg, ip measured at 1 hr post dose by LC/MS/MS analysis; format: ADME, organism-based; procedure, shortened: as §3
[19] = target: Metabotropic glutamate receptor 1 (Homo sapiens, UniProt Q13255); experiment: Negative allosteric modulation of mGlu1 receptor (unknown origin)
Sequence of Metabotropic glutamate receptor 1 (Q13255 whole entry): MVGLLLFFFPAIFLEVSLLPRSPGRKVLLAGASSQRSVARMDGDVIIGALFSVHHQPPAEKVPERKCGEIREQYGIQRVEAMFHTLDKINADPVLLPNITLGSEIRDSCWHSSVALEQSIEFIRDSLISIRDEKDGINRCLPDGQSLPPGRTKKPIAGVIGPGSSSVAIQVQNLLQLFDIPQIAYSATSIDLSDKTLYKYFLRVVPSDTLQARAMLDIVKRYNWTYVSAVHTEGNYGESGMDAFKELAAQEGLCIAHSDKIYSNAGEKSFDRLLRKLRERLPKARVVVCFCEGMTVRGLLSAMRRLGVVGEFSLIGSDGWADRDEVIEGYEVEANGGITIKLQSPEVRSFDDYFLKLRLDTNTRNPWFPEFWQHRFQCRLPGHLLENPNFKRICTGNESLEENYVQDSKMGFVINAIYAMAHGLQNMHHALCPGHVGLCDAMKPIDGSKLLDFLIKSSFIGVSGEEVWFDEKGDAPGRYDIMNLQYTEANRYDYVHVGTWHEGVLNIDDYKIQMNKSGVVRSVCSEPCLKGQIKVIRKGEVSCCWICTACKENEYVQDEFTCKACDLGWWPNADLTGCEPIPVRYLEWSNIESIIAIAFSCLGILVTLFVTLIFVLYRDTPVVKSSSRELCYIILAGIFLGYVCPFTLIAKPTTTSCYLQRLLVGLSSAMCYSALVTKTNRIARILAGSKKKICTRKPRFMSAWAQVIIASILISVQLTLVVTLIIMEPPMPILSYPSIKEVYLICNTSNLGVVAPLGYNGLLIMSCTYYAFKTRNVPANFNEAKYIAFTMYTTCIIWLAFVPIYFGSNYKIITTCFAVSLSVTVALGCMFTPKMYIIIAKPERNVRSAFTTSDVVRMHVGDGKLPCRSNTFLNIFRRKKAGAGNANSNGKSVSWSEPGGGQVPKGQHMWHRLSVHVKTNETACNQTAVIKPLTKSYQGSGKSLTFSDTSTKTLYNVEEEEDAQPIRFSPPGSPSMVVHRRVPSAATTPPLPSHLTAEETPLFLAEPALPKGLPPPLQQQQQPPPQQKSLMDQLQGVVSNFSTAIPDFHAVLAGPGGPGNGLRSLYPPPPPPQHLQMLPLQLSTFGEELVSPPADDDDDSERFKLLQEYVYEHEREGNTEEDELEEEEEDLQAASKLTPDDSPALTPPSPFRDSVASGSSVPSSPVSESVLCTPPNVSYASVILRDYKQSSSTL

[20] = target: Metabotropic glutamate receptor 2 (Homo sapiens, UniProt Q14416); experiment: Negative allosteric modulation of mGlu2 receptor (unknown origin)
Sequence of Metabotropic glutamate receptor 2 (Q14416 whole entry): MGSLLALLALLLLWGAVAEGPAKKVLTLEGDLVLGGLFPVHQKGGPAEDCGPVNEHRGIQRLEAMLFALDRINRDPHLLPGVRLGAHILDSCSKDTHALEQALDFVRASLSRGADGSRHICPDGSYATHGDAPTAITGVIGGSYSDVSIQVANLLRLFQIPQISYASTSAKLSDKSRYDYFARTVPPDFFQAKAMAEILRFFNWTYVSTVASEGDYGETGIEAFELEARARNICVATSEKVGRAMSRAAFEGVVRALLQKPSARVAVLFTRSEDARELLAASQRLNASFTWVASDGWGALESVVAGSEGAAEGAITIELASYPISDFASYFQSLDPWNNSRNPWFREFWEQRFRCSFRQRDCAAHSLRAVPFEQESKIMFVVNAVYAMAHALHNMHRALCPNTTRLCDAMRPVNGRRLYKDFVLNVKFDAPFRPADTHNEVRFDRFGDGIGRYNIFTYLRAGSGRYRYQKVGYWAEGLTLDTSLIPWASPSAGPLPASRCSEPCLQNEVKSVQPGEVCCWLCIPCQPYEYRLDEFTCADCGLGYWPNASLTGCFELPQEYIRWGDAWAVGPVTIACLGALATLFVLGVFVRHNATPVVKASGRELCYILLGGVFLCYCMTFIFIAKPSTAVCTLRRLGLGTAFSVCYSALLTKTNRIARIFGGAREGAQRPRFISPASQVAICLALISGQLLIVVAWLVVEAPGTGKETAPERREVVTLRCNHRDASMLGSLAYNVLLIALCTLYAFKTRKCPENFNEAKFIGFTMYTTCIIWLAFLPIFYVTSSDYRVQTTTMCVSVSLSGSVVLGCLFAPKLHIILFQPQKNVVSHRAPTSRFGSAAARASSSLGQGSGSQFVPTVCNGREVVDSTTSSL

[21] = target: Metabotropic glutamate receptor 3 (Homo sapiens, UniProt Q14832); experiment: Negative allosteric modulation of mGlu3 receptor (unknown origin)
[22] = target: Metabotropic glutamate receptor 4 (Homo sapiens, UniProt Q14833); experiment: Negative allosteric modulation of mGlu4 receptor (unknown origin)
[23] = target: Metabotropic glutamate receptor 5 (Homo sapiens, UniProt P41594); experiment: Negative allosteric modulation of mGlu5 receptor (unknown origin)
[24] = target: Metabotropic glutamate receptor 6 (Homo sapiens, UniProt O15303); experiment: Negative allosteric modulation of mGlu6 receptor (unknown origin)
Sequence of Metabotropic glutamate receptor 6 (O15303 whole entry): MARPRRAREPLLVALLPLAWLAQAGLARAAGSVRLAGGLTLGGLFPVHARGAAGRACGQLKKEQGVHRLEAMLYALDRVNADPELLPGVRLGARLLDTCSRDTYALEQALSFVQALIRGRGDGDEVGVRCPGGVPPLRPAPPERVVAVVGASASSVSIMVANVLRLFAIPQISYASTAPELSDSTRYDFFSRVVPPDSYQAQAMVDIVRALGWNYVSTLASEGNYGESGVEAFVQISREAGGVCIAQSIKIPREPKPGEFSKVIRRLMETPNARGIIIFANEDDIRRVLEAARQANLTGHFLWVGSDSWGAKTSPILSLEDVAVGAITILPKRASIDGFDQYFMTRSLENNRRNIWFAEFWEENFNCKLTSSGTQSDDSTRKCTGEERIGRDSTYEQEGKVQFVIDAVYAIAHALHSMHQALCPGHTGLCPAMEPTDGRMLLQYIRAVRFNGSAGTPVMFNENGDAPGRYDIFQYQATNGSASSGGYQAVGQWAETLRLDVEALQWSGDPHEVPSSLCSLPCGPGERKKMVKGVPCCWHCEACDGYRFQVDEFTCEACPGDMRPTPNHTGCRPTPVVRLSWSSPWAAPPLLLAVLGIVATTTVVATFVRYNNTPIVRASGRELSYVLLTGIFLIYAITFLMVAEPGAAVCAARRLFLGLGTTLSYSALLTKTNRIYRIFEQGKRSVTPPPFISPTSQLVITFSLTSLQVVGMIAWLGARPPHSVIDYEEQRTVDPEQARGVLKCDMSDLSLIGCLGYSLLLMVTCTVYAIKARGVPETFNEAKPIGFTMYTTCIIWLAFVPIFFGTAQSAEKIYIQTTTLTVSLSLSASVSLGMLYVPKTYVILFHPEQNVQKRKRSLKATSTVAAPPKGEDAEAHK

[25] = target: Metabotropic glutamate receptor 8 (Homo sapiens, UniProt O00222); experiment: Negative allosteric modulation of mGlu8 receptor (unknown origin)
Mus musculus [26] = experiment: Anti-anxiety activity in ip dosed C57Bl/6J mouse assessed as increase in total time spent in open arms by elevated zero maze assay; format: functional; conditions: read-out: MED
Procedure, shortened: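 Mouse elevated zero maze after intraperitoneal dosing at several doses; read-out was total time in open arms. Analysis by one-way ANOVA with Bonferroni post hoc test against vehicle.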

Mus musculus [27] = experiment: Reduction in locomotive activity in C57Bl/6J mouse assessed as reduction in total distance traveled in maze at 10 mg/kg, ip after 120 secs by elevated zero maze assay; format: ADME, organism-based; conditions: in vivo, 2 min
Procedure, shortened: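 Elevated zero maze in mice dosed intraperitoneally; locomotion read as total distance traveled. Analysis by one-way ANOVA with Bonferroni post hoc test between doses.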

Mus musculus [28] = experiment: Anxiolytic-like activity in C57Bl/6J mouse assessed as suppression of marble burying activity at 3 mg/kg, ip administered 45 mins before habituation for 15 mins and measured following 30 mins interval by marble burying assay; format: functional, organism-based
Procedure, shortened: (§4)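 Mouse marble-burying assay, ip dosing of test agent or fluoxetine, counting marbles buried. Analysis by one-way ANOVA with Dunnett's post hoc test against vehicle, plus Grubb's outlier test.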

Mus musculus [29] = experiment: Anxiolytic-like activity in C57Bl/6J mouse assessed as increase in total time spent in the light side of the chamber at 3 mg/kg, ip measured during 10-min testing period; format: functional, organism-based
Procedure, shortened: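 Mouse light/dark box at 3 mg/kg ip, with fluoxetine 15 mg/kg ip as reference; read-out was total time in the light side. Analysis by one-way ANOVA with Dunnett's post hoc test against vehicle, plus Grubb's outlier test.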

[30] = Drug level in Sprague-Dawley rat cerebrospinal fluid at 30 mg/kg, ip measured at 1 hr post dose by LC/MS/MS analysis; format: ADME, organism-based; conditions: read-out: Drug uptake; procedure, shortened: as §3
[31] = Drug level in C57Bl/6J mouse cerebrospinal fluid at 3 mg/kg, ip measured at 1 hr post dose by LC/MS/MS analysis; format: ADME, organism-based; conditions: read-out: Drug uptake
Procedure, shortened: (§5)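 Mouse pharmacokinetic assessment at 3 mg/kg ip, sampled at the 1 h time point used in the behavioural tests.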

[32] = Plasma concentration in C57Bl/6J mouse at 3 mg/kg, ip measured at 1 hr post dose by LC/MS/MS analysis; format: ADME, organism-based; procedure, shortened: as §5
[33] = target: 5-hydroxytryptamine receptor 2B (Homo sapiens) (UniProt P41595); experiment: Binding affinity to cloned human 5-HT2B expressed in CHO-K1 cell membranes by radioligand displacement assay
Sequence of 5-hydroxytryptamine receptor 2B (Homo sapiens) (P41595 whole entry): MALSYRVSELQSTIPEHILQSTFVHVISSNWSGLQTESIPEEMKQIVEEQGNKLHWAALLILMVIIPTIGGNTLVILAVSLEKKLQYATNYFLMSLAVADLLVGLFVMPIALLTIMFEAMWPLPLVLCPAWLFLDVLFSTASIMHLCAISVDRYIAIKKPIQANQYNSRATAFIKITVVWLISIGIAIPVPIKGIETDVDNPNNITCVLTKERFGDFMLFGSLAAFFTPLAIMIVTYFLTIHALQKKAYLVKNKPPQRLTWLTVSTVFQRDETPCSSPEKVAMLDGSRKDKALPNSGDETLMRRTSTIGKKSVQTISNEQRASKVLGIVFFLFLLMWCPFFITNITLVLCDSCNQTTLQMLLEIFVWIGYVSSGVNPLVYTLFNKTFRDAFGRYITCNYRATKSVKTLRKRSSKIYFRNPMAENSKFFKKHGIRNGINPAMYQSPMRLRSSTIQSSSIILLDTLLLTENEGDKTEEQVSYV
Procedure, shortened: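 Eurofins lead profiling panel of 68 GPCRs, ion channels and transporters, tested at 10 μM and read as percent activity.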

[34] = Ratio of drug level in Sprague-Dawley rat cerebrospinal fluid at 30 mg/kg, ip measured at 1 hr post dose by LC/MS/MS analysis to Negative allosteric modulation of rat mGlu7 receptor expressed in HEK cells harboring Ga15; format: ADME, organism-based; conditions: in vivo
Mus musculus [35] = experiment: Anxiolytic-like activity in C57Bl/6J mouse assessed as suppression of marble burying activity […], ip administered 45 mins before habituation for 15 mins and measured following 30 mins interval by marble burying assay; format: functional, organism-based; conditions: 3 mg/kg, in the assay text read “3 mg/kg” for “15 mg/kg”; procedure, shortened: as §4
[36] = Ratio of drug level in C57Bl/6J mouse cerebrospinal fluid at 3 mg/kg, ip measured at 1 hr post dose by LC/MS/MS analysis to negative allosteric modulation of rat mGlu7 receptor expressed in HEK cells harboring Ga15; format: ADME, organism-based; conditions: in vivo
[37] = Unbound brain concentration in Sprague-Dawley rat at 0.2 to 0.25 mg/kg, iv via cassette dosing measured up to 24 hrs post dose by LC/MS/MS analysis; format: ADME, organism-based; conditions: in vivo; procedure, shortened: as §1

IC50 [1]: > 10 µM
Compound: COc1ccc(CCCNc2cc(Cl)ccc2-n2cncn2)cc1OC

IC50 [1]: 7.9 µM
Compound: COc1ccc(CNc2cc(Cl)ccc2-n2cncn2)cc1OC

IC50 [1]: > 30 µM
Compound: COc1cc(C(=O)Nc2cc(OC(F)(F)F)ccc2-n2cncn2)ccc1OCC(F)(F)F

IC50 [1]: 0.35 µM
Kp [2]: 2.35
Fu ([3]; in vivo, 24 h): 0.028
fraction unbound at 24 h [4]: 0.026
concentration at 24 h [5]: 375 nM
K(p,uu,brain) [6]: 0.75
fraction unbound at 24 h [7]: 0.009
fraction unbound at 24 h [8]: 0.009
t1/2 [9]: 40 min
F [10]: 74.9%
Vdss [11]: 1.9 L/kg
Kp [12]: 1.24
concentration at 1 h [13]: 598 nM
concentration at 1 h [14]: 745 nM
K(p,uu,brain) [15]: 0.38
Cp(f) [16]: 16.7 nM
Drug uptake(free) [17]: 6.4 nM
Kp [18]: 2.15
IC50 [19]: > 10 µM
IC50 [20]: > 10 µM
IC50 [21]: > 10 µM
IC50 [22]: > 10 µM
IC50 [23]: > 10 µM
IC50 [24]: > 10 µM
IC50 [25]: > 10 µM
concentration at 1 h [30]: 1300 nM
concentration at 1 h [31]: 883 nM
concentration at 1 h [32]: 303 nM
Activity [33]: > 50%
Ratio [34]: 3.8
Ratio [36]: 2.5
Drug uptake(free) [37]: 3.4 nM
Compound: COc1cc(C(=O)Nc2cc(OC(F)(F)F)ccc2-n2cncn2)ccc1OCC1CC1
minimal effective dose (Mus musculus [26]): 3 mg/kg
Activity (Mus musculus [27]): Toxic
Activity (Mus musculus [28]): Active
Activity (Mus musculus [29]): Active
Activity (Mus musculus [35]): Active

IC50 [1]: 3.1 µM
Compound: COc1cc(C(=O)Nc2cc(OC(F)(F)F)ccc2-n2cncn2)ccc1OCc1ccccc1

IC50 [1]: > 10 µM
Compound: COc1cc(F)c(OCCNc2cc(Cl)ccc2-n2cncn2)cc1OC

IC50 [1]: 5.9 µM
fraction unbound at 24 h ([3]; Sprague-Dawley, plasma): 0.01 to 0.03
fraction unbound at 24 h [7]: < 0.003
Compound: COc1ccc(CNc2cc(OC(F)(F)F)ccc2-n2cncn2)cc1OC

— ChEMBL document CHEMBL4422629, “Discovery of an Orally Bioavailable and Central Nervous System (CNS) Penetrant mGlu7 Negative Allosteric Modulator (NAM) in Vivo Tool Compound: N-(2-(1 H-1,2,4-triazol-1-yl)-5-(trifluoromethoxy)phenyl)-4-(cyclopropylmethoxy)-3-methoxybenzamide (VU6012962)” (J Med Chem, 2019)
